We go through five molecules from ChEMBL document CHEMBL4196197, “Irilone from Red Clover ( Trifolium pratense) Potentiates Progesterone Signaling” (J Nat Prod, 2018).

For data set [1], the system named is PEO1. Put plainly: Antiproliferative activity against human PEO1 cells at 0.001 to 10 uM after 5 days by SRB assay. In kind it is functional, cell-based. The essentials: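 PEO1 cells kept in RPMI with 2 mM glutamine, 2 mM sodium pyruvate and 10% FBS; seeded at 1,000 cells/well in steroid-free medium. A day-0 plate was fixed with 20% TCA 2 h after seeding; the second plate was treated for 5 days, then fixed. SRB stain (0.4% in 1% acetic acid), dissolved in 10 mM Tris, A505; day 5 normalized to day 0; n≥3.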

A further data set addresses T1, Progesterone receptor (Homo sapiens, UniProt P06401).
T1 sequence (P06401 whole entry): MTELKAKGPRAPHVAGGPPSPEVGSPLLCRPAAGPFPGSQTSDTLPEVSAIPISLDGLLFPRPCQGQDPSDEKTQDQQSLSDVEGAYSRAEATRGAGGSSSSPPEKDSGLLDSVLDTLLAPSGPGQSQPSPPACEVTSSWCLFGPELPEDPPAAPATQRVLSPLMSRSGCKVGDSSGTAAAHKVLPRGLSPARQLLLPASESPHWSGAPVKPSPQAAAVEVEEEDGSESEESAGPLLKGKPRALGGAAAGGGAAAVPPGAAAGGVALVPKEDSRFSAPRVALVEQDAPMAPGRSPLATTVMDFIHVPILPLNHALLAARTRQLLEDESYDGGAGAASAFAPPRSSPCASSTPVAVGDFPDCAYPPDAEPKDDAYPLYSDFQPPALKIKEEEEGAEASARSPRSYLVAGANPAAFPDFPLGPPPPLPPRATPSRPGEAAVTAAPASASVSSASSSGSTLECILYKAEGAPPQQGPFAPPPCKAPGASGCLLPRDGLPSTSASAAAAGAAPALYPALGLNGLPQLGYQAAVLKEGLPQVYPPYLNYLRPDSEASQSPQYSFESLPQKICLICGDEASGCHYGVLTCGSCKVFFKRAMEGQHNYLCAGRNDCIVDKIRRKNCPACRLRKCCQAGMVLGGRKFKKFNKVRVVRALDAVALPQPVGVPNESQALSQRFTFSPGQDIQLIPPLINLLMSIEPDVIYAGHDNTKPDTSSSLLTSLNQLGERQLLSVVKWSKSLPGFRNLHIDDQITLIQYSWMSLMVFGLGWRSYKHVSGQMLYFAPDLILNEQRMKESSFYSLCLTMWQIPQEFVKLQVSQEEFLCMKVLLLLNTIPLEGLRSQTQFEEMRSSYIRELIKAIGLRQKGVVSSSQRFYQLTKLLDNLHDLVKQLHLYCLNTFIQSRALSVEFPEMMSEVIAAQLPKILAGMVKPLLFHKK
Put plainly: Induction of PR-b degradation in human Ishikawa cells up to 50 uM after 24 hrs by Western blot analysis. The class given is cell-based. The essentials:
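Ishikawa PR-B cells in steroid-free medium treated with 0, 25 or 50 μM for 24 h. RIPA lysates with protease/phosphatase inhibitors, 25 μg protein by SDS-PAGE onto nitrocellulose. Blocked in 5% milk, probed overnight with anti-PR (H-190, 1:500) and β-actin (1:1000), anti-rabbit secondary, chemiluminescent detection.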

Data set [2] has as its target T2, Progesterone receptor (Homo sapiens) (UniProt P06401).
T2 sequence (whole entry): T1 sequence (P06401 whole entry)
Briefly: Agonist activity at PR-b (unknown origin) expressed in Ishikawa cells assessed as increase in PRE activity at 1 uM after 24 hrs in absence of progesterone by luciferase reporter gene based luminescence assay. The class given is cell-based. The essentials:
(§1)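 Ishikawa cells stably expressing CMV-driven PR-B, kept in phenol red-free DMEM/F12 with 5% charcoal-stripped FBS plus G418/hygromycin. Seeded 40,000/well in steroid-free medium. Next day transfected with PRE/Luc plus CMV-β-galactosidase (LT1). Compounds were added without progesterone for 24 h, then lysed and frozen at −80 °C. Luciferase (mean of first six RLU reads) normalized to β-gal, then to DMSO control, n≥3.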

Data set [3] has as its target T2, Progesterone receptor (Homo sapiens). Briefly: Antagonist activity at PR-b (unknown origin) expressed in Ishikawa cells assessed as inhibition of progesterone-induced PRE activity at >= 25 uM after 24 hrs by luciferase reporter gene based luminescence assay. The class given is cell-based. The essentials: (§2)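 PRE/Luc transactivation in Ishikawa cells stably expressing PR-B under CMV, seeded 40,000/well in steroid-free phenol red-free medium with charcoal-stripped FBS. Next day co-transfected with PRE/Luc and CMV-β-galactosidase. Compounds were given together with 100 nM progesterone for 24 h. Luciferase, averaged over the first six RLU reads, normalized to β-gal and then to control; n≥3.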

Data set [4] has the same target. Put plainly: Agonist activity at PR-b (unknown origin) expressed in Ishikawa cells assessed as increase in progesterone-induced PRE activity at 1 uM after 24 hrs by luciferase reporter gene based luminescence assay. The class given is cell-based. The essentials:
as §2

The target is the same in data set [5]. Briefly: Antagonist activity at PR-b (unknown origin) expressed in Ishikawa cells assessed as inhibition of progesterone-induced PRE activity at 50 uM after 24 hrs by luciferase reporter gene based luminescence assay. In kind it is cell-based. The essentials: as §2
Data set [6] has the same target. Put plainly: Antagonist activity at PR-b (unknown origin) expressed in Ishikawa cells assessed as inhibition of basal PRE activity at 50 uM after 24 hrs in absence of progesterone by luciferase reporter gene based luminescence assay. In kind it is cell-based. The essentials:
as §1

Data set [7] shares this target. Briefly: Antagonist activity at PR-b (unknown origin) expressed in Ishikawa cells assessed as inhibition of basal PRE activity at 25 to 50 uM after 24 hrs in absence of progesterone by luciferase reporter gene based luminescence assay. In kind it is cell-based. The essentials:
as §1

Data set [8] deals with PEO1. Put plainly: Antiproliferative activity against human PEO1 cells at 1 to 50 uM after 5 days by SRB assay. The class given is functional, cell-based. The essentials: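 PEO1 cells (RPMI, 10% FBS, glutamine, pyruvate) seeded at 1,000/well in steroid-free medium, one plate fixed at 2 h as day 0. Compounds at 1–50 μM, alone without progesterone, for 5 days. Fixed with 20% TCA at 4 °C, stained with 0.4% SRB in 1% acetic acid, dissolved in 10 mM Tris, A505. Day 5 normalized to day 0; n≥3.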

Data set [9] has as its target T2, Progesterone receptor (Homo sapiens). Put plainly: Agonist activity at PR-b (unknown origin) expressed in Ishikawa cells assessed as increase in PRE activity at 1 to 50 uM after 24 hrs in absence of progesterone by luciferase reporter gene based luminescence assay. In kind it is cell-based. The essentials:
as §1

The subject of data set [10] is PEO1. Briefly: Antiproliferative activity against human PEO1 cells at 25 to 50 uM after 5 days by SRB assay. In kind it is functional, cell-based. The essentials: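 SRB growth assay in PEO1 cells: 1,000 cells/well in steroid-free medium, day-0 plate TCA-fixed 2 h after seeding. Compound was given together with 100 nM progesterone for five days, then cells TCA-fixed, SRB-stained, dye solubilized in 10 mM Tris, absorbance at 505 nm. Day-5 values normalized to day 0; n≥3.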

Data set [11] concerns the target T2, Progesterone receptor (Homo sapiens). Put plainly: Agonist activity at PR-b (unknown origin) expressed in Ishikawa cells assessed as increase in progesterone-induced PRE activity at 25 uM after 24 hrs by luciferase reporter gene based luminescence assay relative to control. In kind it is cell-based. The essentials: as §2
The target is the same in data set [12]. Put plainly: Agonist activity at PR-b (unknown origin) expressed in Ishikawa cells assessed as increase in PRE activity at 50 uM after 24 hrs by luciferase reporter gene based luminescence assay (reference value: 25.7). The class given is cell-based. The essentials: as §1
Data set [13] shares this target. Put plainly: Agonist activity at PR-b (unknown origin) expressed in Ishikawa cells assessed as increase in progesterone-induced PRE activity at 50 uM after 24 hrs by luciferase reporter gene based luminescence assay relative to control. In kind it is cell-based. The essentials: as §2

Active and inactive are the calls of the source. The calls are words filed in the database; no cut-off is given here. A value given as a limit tells only on which side of the number the result lay.

Turning to `CC(=O)[C@H]1CC[C@H]2[C@@H]3CCC4=CC(=O)CC[C@]4(C)[C@H]3CC[C@]12C`, the result in the data set with PEO1 [1] was inactive.
Consider `COc1ccc(-c2coc3cc(O)cc(O)c3c2=O)cc1` [BIOCHANIN], for which the Activity result at Progesterone receptor is “Not Active”; in data set [2], 55%. The inhibition entry in data set [3] and in [6] was “Active” throughout. Besides, the outcome in data set [4] was Active. For the same molecule, in [5], the inhibition is over 90%.
As for `COc1cc(O)c2c(=O)c(-c3ccc(O)cc3)coc2c1` [PRUNETIN], the Activity result at Progesterone receptor is given as “Not Active”. For the same molecule, the inhibition result in data set [3] and in [7] was “Active” throughout. Also, the inhibition in data set [5] is over 90%.
As for `O=c1c(-c2ccc(O)cc2)coc2cc3c(c(O)c12)OCO3`, the Activity result is “Not Active” on Progesterone receptor, 138% in data set [11] and 151% in data set [13]. Also, the outcome (in the data set on PEO1 [8]; in data set [9]) was inactive. Also, the result with PEO1 [10] was Active. Also, the fold change (FC) in data set [12] came out at 48.4.
Regarding `COc1ccc(-c2coc3cc(O)ccc3c2=O)cc1` [FORMONONETIN], the Activity entry at Progesterone receptor was “Not Active”; in data set [4], 57%. Further, the inhibition result in [3] and in data set [6] was “Active” throughout. Moreover, the inhibition in data set [5] is over 90%.
